Experimental data from ChEMBL document CHEMBL3627690, “Scaffold-Hopping and Structure-Based Discovery of Potent, Selective, And Brain Penetrant N-(1H-Pyrazol-3-yl)pyridin-2-amine Inhibitors of Dual Leucine Zipper Kinase (DLK, MAP3K12)” (J Med Chem, 2015).

Legend:
[1] = molecular target: 5'-AMP-activated protein kinase catalytic subunit alpha-1 (Homo sapiens) (UniProt Q13131); assay: Inhibition of PRKAA1 (unknown origin) at 1 uM by FRET method
In short: (§1)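 Single-point screen at 1 uM against a panel of 58 representative kinases. Readout was labeled-peptide phosphorylation by FRET (Z′-LYTE), using the vendor's protocols.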

[2] = molecular target: High affinity nerve growth factor receptor (Homo sapiens, UniProt P04629); assay: Inhibition of TrkA (unknown origin) at 1 uM by FRET method; in short: as §1
[3] = molecular target: Activin receptor type-1B (Homo sapiens) (UniProt P36896); assay: Inhibition of ACVR1B (unknown origin) at 1 uM by FRET method
In short: (§2)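 SelectScreen panel of 58 kinases, each tested at a single 1 µM compound concentration. Read-out was Z′-LYTE FRET of labeled peptide phosphorylation, run by the vendor's protocols, reported as percent inhibition.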

[4] = molecular target: Vascular endothelial growth factor receptor 2 (Homo sapiens) (UniProt P35968); assay: Inhibition of KDR (unknown origin) at 1 uM by FRET method; in short: as §2
[5] = molecular target: T1, Mitogen-activated protein kinase kinase kinase 9 (Homo sapiens, UniProt P80192); assay: Inhibition of MLK1 (unknown origin) by FRET method
In short: (§3)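 Biochemical IC50 determination from a 10-point dose-response in an enzymatic Z′-LYTE assay. Labeled-peptide phosphorylation was read by FRET under the vendor's protocols.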

[6] = molecular target: T1, Mitogen-activated protein kinase kinase kinase 9; assay: Inhibition of MLK1 (unknown origin) at 1 uM by FRET method; in short: as §1
[7] = molecular target: Dual specificity mitogen-activated protein kinase kinase 7 (Homo sapiens, UniProt O14733); assay: Inhibition of MKK7 (unknown origin) using KFMMpTPYVVTR substrate incubated for 1 hr measured by MpTPpYV probe-based fluorescence polarization assay
[8] = molecular target: Mast/stem cell growth factor receptor Kit (Homo sapiens, UniProt P10721); assay: Inhibition of Kit (unknown origin) at 1 uM by FRET method; in short: as §2
[9] = molecular target: Mitogen-activated protein kinase kinase kinase 10 (Homo sapiens, UniProt Q02779); conditions: 1 uM
[10] = molecular target: T2, Proto-oncogene tyrosine-protein kinase Src (Homo sapiens, UniProt P12931); conditions: 1 uM
[11] = molecular target: Interleukin-1 receptor-associated kinase 4 (Homo sapiens) (UniProt Q9NWZ3); assay: Inhibition of IRAK4 (unknown origin) at 1 uM by FRET method; in short: as §2
[12] = molecular target: Macrophage colony-stimulating factor 1 receptor (Homo sapiens, UniProt P07333); assay: Inhibition of CSF1R (unknown origin) by FRET method
[13] = Ratio of unbound AUC in brain to plasma of […] rat at 0.4 or 1 mg/kg, iv and 1 or 5 mg/kg, po; type: ADME, organism-based
In short: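 Rat PK: iv dosing at 0.4 or 1 mg/kg as a 60% PEG solution and oral dosing at 1 or 5 mg/kg as an aqueous suspension in 1% methylcellulose. The ratio is unbound brain AUC over unbound plasma AUC. Unbound clearance was taken as CL/fu, where fu is the fraction unbound in plasma.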

[14] = molecular target: Angiopoietin-1 receptor (Homo sapiens) (UniProt Q02763); assay: Inhibition of Tie2 (unknown origin) at 1 uM by FRET method; in short: as §1
[15] = molecular target: Inhibitor of nuclear factor kappa-B kinase subunit beta (Homo sapiens) (UniProt O14920); assay: Inhibition of IKKbeta (unknown origin) at 1 uM by FRET method; in short: as §2
[16] = molecular target: Hepatocyte growth factor receptor (Homo sapiens) (UniProt P08581); assay: Inhibition of Met (unknown origin) at 1 uM by FRET method; in short: as §1
[17] = molecular target: Tyrosine-protein kinase Lck (Homo sapiens) (UniProt P06239); assay: Inhibition of Lck (unknown origin) at 1 uM by FRET method; in short: as §2
[18] = molecular target: Dual specificity mitogen-activated protein kinase kinase 4 (Homo sapiens, UniProt P45985); assay: Inhibition of MKK4 (unknown origin) using KFMMTPpYVVTR substrate incubated for 1 hr measured by MpTPpYV probe-based fluorescence polarization assay
In short: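 MKK4 at 30 nM was incubated with 100 µM KFMMTPpYVVTR peptide, 5 µM ATP and 3.3 nM fluorescent MpTPpYV probe. Buffer was 50 mM HEPES pH 7.5 with 5 mM MgCl2 and 10 mM DTT. Reaction ran 1 h at 23 °C, was stopped with EDTA plus anti-phospho-JNK antibody, and read by FP (ex 633/em 670 nm). Activity was normalized to the positive control.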

[19] = molecular target: Receptor-type tyrosine-protein kinase FLT3 (Homo sapiens, UniProt P36888); assay: Inhibition of Flt3 (unknown origin) by FRET method
[20] = molecular target: Dual specificity mitogen-activated protein kinase kinase 1 (Homo sapiens) (UniProt Q02750); assay: Inhibition of MEK1 (unknown origin) at 1 uM by FRET method; in short: as §2
[21] = molecular target: Serine/threonine-protein kinase PLK1 (Homo sapiens) (UniProt P53350); assay: Inhibition of PLK1 (unknown origin) at 1 uM by FRET method; in short: as §1
[22] = molecular target: Serine/threonine-protein kinase Nek1 (Homo sapiens) (UniProt Q96PY6); assay: Inhibition of NEK1 (unknown origin) at 1 uM by FRET method; in short: as §1
Mus musculus = assay: Unbound fraction in brain in mouse at 50 mg/kg, po at 6 hr; type: ADME, organism-based; conditions: in vivo
[23] = molecular target: Mitogen-activated protein kinase 8 (Homo sapiens, UniProt P45983); assay: Inhibition of JNK1alpha1(unknown origin) at 1 uM by FRET method; in short: as §2
[24] = molecular target: Proto-oncogene tyrosine-protein kinase receptor Ret (Homo sapiens) (UniProt P07949); assay: Inhibition of Ret (unknown origin) at 1 uM by FRET method; in short: as §1
[25] = molecular target: Glycogen synthase kinase-3 beta (Homo sapiens, UniProt P49841); assay: Inhibition of GSK3beta (unknown origin) at 1 uM by FRET method; in short: as §2
TAK1/TAB1 (Homo sapiens) = TAK1/TAB1 (Homo sapiens) (UniProt Q15750+O43318); assay: Inhibition of TAK1-TAB1 (unknown origin) at 1 uM by FRET method; type: protein-complex assay; in short: as §1
[26] = molecular target: Mitogen-activated protein kinase 9 (Homo sapiens, UniProt P45984); assay: Inhibition of JNK2 (unknown origin) by FRET method
In short: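 JNK1, JNK2 and JNK3 IC50 values came from a 10-point dose–response enzymatic assay.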

[27] = molecular target: Mitogen-activated protein kinase kinase kinase 8 (Homo sapiens) (UniProt P41279); assay: Inhibition of Cot (unknown origin) at 1 uM by FRET method; in short: as §2
[28] = molecular target: T2, Proto-oncogene tyrosine-protein kinase Src; assay: Inhibition of Src (unknown origin) by FRET method; in short: as §3
[29] = Plasma clearance in […] rat at 0.4 or 1 mg/kg, iv and 1 or 5 mg/kg, po; type: ADME, organism-based
In short: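 Rat PK: iv dosing at 0.4 or 1 mg/kg as a 60% PEG solution, po dosing at 1 or 5 mg/kg as an aqueous suspension with 1% methylcellulose.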

T2 sequence (P12931 2-536 limits assumed): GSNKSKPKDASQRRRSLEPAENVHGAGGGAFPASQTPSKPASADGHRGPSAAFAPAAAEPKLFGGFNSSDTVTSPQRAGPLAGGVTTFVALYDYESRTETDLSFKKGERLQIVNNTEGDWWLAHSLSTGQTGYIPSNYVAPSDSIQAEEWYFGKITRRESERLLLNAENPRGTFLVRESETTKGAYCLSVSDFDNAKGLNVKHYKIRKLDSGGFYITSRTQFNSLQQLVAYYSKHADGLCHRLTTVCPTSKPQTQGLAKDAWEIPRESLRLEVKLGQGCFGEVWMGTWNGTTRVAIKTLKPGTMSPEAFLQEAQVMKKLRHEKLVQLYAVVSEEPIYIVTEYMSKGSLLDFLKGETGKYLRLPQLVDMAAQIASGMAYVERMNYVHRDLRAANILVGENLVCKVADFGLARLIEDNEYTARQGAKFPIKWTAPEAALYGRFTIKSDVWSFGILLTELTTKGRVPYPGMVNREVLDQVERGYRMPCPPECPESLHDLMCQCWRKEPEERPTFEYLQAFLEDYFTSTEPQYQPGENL
Chain of Angiopoietin-1 receptor (Homo sapiens) (Q02763 whole entry): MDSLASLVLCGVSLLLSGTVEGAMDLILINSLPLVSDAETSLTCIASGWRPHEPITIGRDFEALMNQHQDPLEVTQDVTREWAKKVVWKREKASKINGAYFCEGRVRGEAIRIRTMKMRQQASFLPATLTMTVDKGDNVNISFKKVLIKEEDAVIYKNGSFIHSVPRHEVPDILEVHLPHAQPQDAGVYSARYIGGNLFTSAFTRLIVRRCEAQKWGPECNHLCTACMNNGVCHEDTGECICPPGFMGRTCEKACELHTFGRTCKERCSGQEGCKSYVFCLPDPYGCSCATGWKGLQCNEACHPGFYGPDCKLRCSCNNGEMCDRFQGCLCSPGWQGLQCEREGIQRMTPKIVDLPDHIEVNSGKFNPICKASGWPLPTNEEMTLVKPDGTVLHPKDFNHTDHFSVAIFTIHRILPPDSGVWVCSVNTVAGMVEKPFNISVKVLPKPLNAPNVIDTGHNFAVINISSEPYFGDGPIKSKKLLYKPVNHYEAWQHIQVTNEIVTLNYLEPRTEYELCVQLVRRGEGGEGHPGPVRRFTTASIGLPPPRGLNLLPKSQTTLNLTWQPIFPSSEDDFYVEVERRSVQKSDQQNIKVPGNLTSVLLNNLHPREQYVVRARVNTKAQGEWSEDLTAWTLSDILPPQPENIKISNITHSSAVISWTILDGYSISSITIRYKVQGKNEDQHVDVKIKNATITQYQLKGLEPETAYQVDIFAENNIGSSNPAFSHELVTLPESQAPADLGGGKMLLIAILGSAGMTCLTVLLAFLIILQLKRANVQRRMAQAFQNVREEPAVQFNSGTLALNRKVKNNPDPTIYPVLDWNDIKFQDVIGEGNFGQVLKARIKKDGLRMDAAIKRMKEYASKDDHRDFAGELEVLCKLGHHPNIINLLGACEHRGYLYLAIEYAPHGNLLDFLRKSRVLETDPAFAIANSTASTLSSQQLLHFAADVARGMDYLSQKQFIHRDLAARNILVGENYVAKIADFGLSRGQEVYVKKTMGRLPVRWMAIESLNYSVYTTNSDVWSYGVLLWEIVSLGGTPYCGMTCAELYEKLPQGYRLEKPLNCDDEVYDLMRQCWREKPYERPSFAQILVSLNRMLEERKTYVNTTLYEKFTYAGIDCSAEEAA
Chain of Interleukin-1 receptor-associated kinase 4 (Homo sapiens) (Q9NWZ3 whole entry): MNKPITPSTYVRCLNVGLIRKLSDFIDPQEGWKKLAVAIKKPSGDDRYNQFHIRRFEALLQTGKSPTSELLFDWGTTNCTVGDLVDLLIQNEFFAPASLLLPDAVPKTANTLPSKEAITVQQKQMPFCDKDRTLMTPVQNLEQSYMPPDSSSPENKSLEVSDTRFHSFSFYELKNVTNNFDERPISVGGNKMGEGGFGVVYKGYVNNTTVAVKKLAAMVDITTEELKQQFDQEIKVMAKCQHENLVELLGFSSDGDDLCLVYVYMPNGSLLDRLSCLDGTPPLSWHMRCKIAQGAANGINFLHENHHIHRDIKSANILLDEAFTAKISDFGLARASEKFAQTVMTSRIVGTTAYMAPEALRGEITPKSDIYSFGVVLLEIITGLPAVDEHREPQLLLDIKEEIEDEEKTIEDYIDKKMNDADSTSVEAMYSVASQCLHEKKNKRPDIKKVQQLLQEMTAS
Chain of Dual specificity mitogen-activated protein kinase kinase 4 (P45985 whole entry): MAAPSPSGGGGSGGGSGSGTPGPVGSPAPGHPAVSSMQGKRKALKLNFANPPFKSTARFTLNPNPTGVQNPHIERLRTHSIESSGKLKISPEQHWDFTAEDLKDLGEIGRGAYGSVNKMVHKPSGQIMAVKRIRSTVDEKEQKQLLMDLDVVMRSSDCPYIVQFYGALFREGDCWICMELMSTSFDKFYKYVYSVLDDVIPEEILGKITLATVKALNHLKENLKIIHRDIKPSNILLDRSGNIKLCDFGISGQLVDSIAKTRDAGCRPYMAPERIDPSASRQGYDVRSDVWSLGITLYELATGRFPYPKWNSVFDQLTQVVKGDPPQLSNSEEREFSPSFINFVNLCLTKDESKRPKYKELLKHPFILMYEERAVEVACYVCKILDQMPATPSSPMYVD
Chain of Mitogen-activated protein kinase kinase kinase 8 (Homo sapiens) (P41279 whole entry): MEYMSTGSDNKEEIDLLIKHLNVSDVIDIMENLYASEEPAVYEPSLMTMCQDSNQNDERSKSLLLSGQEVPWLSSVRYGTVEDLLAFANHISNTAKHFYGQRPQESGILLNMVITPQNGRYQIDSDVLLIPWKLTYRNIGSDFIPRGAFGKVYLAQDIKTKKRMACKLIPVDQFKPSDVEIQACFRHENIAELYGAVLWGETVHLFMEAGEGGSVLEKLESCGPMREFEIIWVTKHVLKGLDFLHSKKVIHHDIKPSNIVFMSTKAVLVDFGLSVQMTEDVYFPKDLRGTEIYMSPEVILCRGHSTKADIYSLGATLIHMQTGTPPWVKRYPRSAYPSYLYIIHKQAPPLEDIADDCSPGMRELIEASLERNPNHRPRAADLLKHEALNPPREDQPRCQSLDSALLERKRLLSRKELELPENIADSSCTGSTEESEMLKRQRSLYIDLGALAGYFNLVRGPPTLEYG
Chain of Mast/stem cell growth factor receptor Kit (P10721 whole entry): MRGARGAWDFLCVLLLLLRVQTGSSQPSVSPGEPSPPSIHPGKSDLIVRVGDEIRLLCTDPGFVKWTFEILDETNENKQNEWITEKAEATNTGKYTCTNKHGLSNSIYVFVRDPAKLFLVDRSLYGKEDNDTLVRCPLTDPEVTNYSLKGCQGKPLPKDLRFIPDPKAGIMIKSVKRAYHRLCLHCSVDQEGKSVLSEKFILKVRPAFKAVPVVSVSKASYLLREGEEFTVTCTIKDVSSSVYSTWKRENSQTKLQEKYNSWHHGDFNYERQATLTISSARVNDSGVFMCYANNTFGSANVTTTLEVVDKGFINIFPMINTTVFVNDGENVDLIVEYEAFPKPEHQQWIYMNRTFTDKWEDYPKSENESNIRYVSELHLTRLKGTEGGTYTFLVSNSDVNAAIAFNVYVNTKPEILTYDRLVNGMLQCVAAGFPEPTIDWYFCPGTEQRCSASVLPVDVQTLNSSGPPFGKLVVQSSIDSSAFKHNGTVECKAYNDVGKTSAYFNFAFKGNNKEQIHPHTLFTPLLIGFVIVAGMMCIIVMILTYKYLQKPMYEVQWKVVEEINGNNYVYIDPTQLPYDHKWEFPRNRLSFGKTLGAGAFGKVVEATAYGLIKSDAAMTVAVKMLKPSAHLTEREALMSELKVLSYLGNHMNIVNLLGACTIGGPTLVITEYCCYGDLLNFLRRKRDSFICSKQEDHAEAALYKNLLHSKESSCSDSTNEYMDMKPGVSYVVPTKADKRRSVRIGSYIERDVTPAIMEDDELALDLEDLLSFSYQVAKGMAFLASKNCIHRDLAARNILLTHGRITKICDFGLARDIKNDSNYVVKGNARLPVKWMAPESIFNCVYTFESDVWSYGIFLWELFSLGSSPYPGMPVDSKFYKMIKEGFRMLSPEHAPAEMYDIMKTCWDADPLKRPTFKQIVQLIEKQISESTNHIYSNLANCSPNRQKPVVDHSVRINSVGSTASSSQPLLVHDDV
Chain of Serine/threonine-protein kinase PLK1 (Homo sapiens) (P53350 whole entry): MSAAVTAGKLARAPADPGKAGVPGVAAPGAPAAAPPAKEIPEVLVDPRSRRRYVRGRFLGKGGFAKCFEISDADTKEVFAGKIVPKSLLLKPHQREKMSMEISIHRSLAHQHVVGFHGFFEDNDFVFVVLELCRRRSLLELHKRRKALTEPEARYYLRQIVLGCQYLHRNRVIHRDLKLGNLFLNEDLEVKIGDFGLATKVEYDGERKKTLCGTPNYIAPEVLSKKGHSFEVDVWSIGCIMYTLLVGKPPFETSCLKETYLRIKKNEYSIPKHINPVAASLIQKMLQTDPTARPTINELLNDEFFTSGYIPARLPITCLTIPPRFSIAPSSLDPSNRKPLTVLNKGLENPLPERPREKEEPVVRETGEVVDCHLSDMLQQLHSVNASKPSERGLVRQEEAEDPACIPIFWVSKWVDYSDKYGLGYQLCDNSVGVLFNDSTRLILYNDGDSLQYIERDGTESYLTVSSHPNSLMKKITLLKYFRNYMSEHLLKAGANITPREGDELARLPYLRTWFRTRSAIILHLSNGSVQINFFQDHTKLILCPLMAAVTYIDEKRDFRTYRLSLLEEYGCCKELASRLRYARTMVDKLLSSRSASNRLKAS
Chain of Mitogen-activated protein kinase 9 (P45984 whole entry): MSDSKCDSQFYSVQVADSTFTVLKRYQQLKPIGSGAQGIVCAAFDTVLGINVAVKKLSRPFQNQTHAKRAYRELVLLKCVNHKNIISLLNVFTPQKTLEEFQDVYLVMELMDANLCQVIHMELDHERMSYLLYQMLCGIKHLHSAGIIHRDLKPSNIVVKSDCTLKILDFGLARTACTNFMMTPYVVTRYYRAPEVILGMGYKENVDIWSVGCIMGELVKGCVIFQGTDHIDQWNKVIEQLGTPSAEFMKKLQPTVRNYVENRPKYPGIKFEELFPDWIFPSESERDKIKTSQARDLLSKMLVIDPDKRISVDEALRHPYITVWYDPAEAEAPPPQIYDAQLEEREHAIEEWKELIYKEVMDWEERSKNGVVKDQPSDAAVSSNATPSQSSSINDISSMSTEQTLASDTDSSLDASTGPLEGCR

inhibition [1]: 1.8%
inhibition [2]: 63.3%
inhibition [3]: 7.1%
inhibition [4]: 5.2%
IC50 [5]: > 10000 nM
inhibition [6]: 4.4%
IC50 [7]: > 5000 nM
inhibition [8]: 56%
inhibition [9]: 1.6%
inhibition [10]: 55.4%
inhibition [11]: 19.5%
IC50 [12]: 57 nM
Kp uu [13]: 0.35
inhibition [14]: 1.8%
inhibition [15]: 5.4%
inhibition [16]: 23.4%
inhibition [17]: 37.5%
IC50 [18]: > 5000 nM
IC50 [19]: 322 nM
inhibition [20]: 4%
inhibition [21]: 7.3%
inhibition [22]: 3.1%
Drug uptake(free) (Mus musculus): 0.05 µM
inhibition [23]: 4.5%
inhibition [24]: 29.6%
inhibition [25]: 58.6%
inhibition (TAK1/TAB1 (Homo sapiens)): 13.6%
IC50 [26]: 5000 nM
inhibition [27]: 15.6%
IC50 [28]: 1010 nM
clearance [29]: 34 mL/min/kg
Structure (SMILES): N#Cc1ccnc(Nc2cc(C3CCN(C4COC4)CC3)n(C3CCCC3)n2)c1
